# From ChEMBL document CHEMBL4513216, “Probing the Open Global Health Chemical Diversity Library for Multistage-Active Starting Points for Next-Generation Antimalarials” (ACS Infect Dis, 2020)
# Assay: Toxicity liver stage against HepG2, at 10uM
# Type: cell-based
# Design: test concentration 10 uM, cell line HepG2-A16-CD81EGFP
# Details: human, HepG2-A16-CD81EGFP cells; read-out: INHIBITION
# Procedure, shortened: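 Uninfected HepG2-A16-CD81EGFP cells, 3 × 10^3 per well, 1536-well, plated on prespotted compound at 10 μM final, parasite-free screening media added to match infected plates; puromycin 10 μM positive, DMSO 0.5% negative; run in parallel with 48 h PbLuc assay at 37 °C, 5% CO2; viability by CellTiter-Glo luminescence, normalized to controls.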
row,Structure (SMILES),cytotoxicity at 10 µM
1,O=C(O)C[C@@H]1CCN(C(=O)c2cccs2)C[C@@H]1CCN1CCCCC1,2.4%
2,COc1ccc(Cl)cc1Nc1nc(N)c(C(C)=O)s1,2.52%
3,Cn1cc(NC(=O)CNC(=O)N2CCN(c3ccc(F)cc3)CC2)cn1,2.27%
4,CC(C)n1nc(O)c2c1NC(=O)CSC2c1cnn(C)c1 (stereo unspecified),-5.28%
5,COCCn1ccc2c(NC(=O)c3n[nH]c4c3CCC4)cccc21,-1.6%
6,CCS(=O)(=O)N1CC(c2nc(-c3cccs3)no2)C1,-7.3%
7,CCOc1ccccc1NC(=O)NCC(C)(O)CCSC (stereo unspecified),-6.14%
8,CC(C)COCC1CN(Cc2ccoc2)Cc2ncn(C)c21 (stereo unspecified),4.53%
9,CS(=O)(=O)N1CCc2nc(NC(=O)Nc3c(F)cccc3F)sc2C1,-10.4%
10,COCC(=O)N1CC[C@H]2C[C@@H](c3nnc(C4CC4)o3)O[C@@H]2C1,-6.77%
11,CCC(=O)N1CCC(c2nc3ccc(NC(C)C)cn3n2)CC1,-10.2%
12,COc1ccc(Nc2nc3c(C)nn(C)c3c(=O)n2C)cc1,-0.103%
13,CCC(CCNC(=O)c1cc(C2CC2)nc2c1cnn2C)n1cccn1 (stereo unspecified),2.04%
14,COCC(=O)N1CCC(c2c(C(=O)N(C)C)sc3ncccc23)C1 (stereo unspecified),1.55%
15,O=C(c1cccnc1)N1CCCC(c2ccnc3nccn23)C1 (stereo unspecified),6.2%
16,CC(=O)N1CCC(C)(c2cc(C(=O)NCC3CC3)nc(C)n2)CC1,2.87%
17,COCCN1CCC(C)(c2cc(O)[nH]n2)CC1,2.02%
18,Cc1ncc(CN)c(-c2cn(C)c3ccccc23)n1,2.97%
19,Cc1ccc(C)c2c(C)c(C(=O)NCC[S+](C)[O-])[nH]c12 (stereo unspecified),3.03%
20,Cc1ncc(CN(C)C)c(C2CCCN2c2ncccn2)n1 (stereo unspecified),-0.6%
21,CC(C)(C)c1nc(CN(Cc2ccccc2Cl)C2CCCC2)no1,3.25%
22,CCc1ncc2c(n1)CN(CC1CCCCO1)CC2 (stereo unspecified),-21.1%
23,Cc1ccc(CC(=O)NCC(O)c2ccc(Cl)cc2Cl)cn1 (stereo unspecified),-10.1%

row,Structure (SMILES),cytotoxicity at 10 µM
1,CC(C(=O)NC(C)(C)C)S(=O)(=O)Cc1noc(C(C)(C)C)n1 (stereo unspecified),-10.8%
2,COc1ccccc1CC1CCCN1C(=O)c1cn[nH]c1C (stereo unspecified),0.58%
3,Cc1ccc(NC(=O)N2CC[C@@H](O)C2)c(-c2nc(C3CC3)no2)c1,-4.16%
4,O=S(=O)(c1ccc(Cl)s1)N1CCCn2ncnc21,-3.06%
5,CCOCC(=O)N(C)Cc1nc(C(F)(F)F)cs1,2.49%
6,O=C(N1CCN(c2ccccc2O)CC1)C1(O)Cc2ccccc2C1,0.0894%
7,COC1CCN(CCNC(=O)C2CCCCC2)CC1,0.545%
8,Cc1ccccc1CS(=O)(=O)Cc1nc(C2CC2)no1,4.49%
9,O=C(COC1CCCC1)N1CCCN(c2ncccn2)CC1,15.9%
10,COc1ncccc1NC(=O)N1CCCC1c1cc(C)no1 (stereo unspecified),-9.66%
11,CC(=O)NCCCNC(=O)Nc1ccccc1-n1nc(C)cc1C,6.57%
12,CN(Cc1cccc(C#N)c1)S(=O)(=O)N1CCOCC1,6.95%
13,O=C(Cc1csc(-c2ncccn2)n1)N1CCN2CCCCC2C1 (stereo unspecified),7.94%
14,Cc1ccsc1CNCc1c(C(C)C)nn(C)c1N1CCOCC1,8.42%
15,Cc1nccn1-c1cc(CNC(=O)C2CCC(=O)NC2)ccn1 (stereo unspecified),4.83%
16,COc1ccccc1C(=O)Nc1c(C)cnn1CC1CC1,-3.47%
17,CCOCCN1CCN(Cc2nnc(-c3ccco3)o2)CC1,-53.1%
18,O=C(CCc1ccccn1)NCC(O)c1ccc(Cl)cc1Cl (stereo unspecified),8.54%
19,Cn1cc(CNCCNC(=O)Cc2ccccc2)c(-c2cccnc2)n1,13.1%
20,CC(C)(CO)CCCNC(=O)NC1(c2ccccc2F)CC1,9.08%
21,CN(C)C(=O)c1cccn1-c1ccc2c(c1)OCCO2,12.6%
22,COCc1cccc(NC(=O)N(C)Cc2ncc(C)c(OC)c2C)c1,-1.01%
23,CCc1ccc(C(=O)O)cc1S(=O)(=O)Nc1ccc(=O)n(C)c1,11.7%

row,Structure (SMILES),cytotoxicity at 10 µM
1,NS(=O)(=O)c1cnc(NCC2(c3ccccc3)CCC2)s1,-4.88%
2,OCCN(Cc1nc(-c2ccc3c(c2)OCO3)no1)CC1CC1,8.37%
3,CC(NCc1cccc(S(=O)(=O)N(C)C)c1)c1ccccn1 (stereo unspecified),-10.5%
4,CN1CCC(CNC(=O)c2ccc3cccc(Cl)c3n2)C1 (stereo unspecified),-8.93%
5,CCc1noc(CN(CC)Cc2cc3ccc(C)cc3[nH]c2=O)n1,0.417%
6,COC(=O)C1C=CCN1C(=O)c1cc(COc2ccccc2)[nH]n1 (stereo unspecified),-4.45%
7,O=C(O)c1ccccc1C1CCN(Cc2ccc(-c3cc[nH]n3)o2)C1 (stereo unspecified),-10.2%
8,Cc1nc(O)cc(C2CCN(C(=O)c3[nH]nc4c3CC(C)CC4)CC2)n1 (stereo unspecified),3.06%
9,CCN(CC)C(=O)c1ccc(Cl)c(NC(=O)c2cc[nH]n2)c1,7.86%
10,CCn1cc(CN2CCCC(c3[nH]ncc3-c3ccc(F)cc3)C2)cn1 (stereo unspecified),1.63%
11,CNc1nc(C(=O)N2CCn3nc(C(=O)OC)cc3C2)cs1,-8.61%
12,CC(C)C(=O)N1CCC(CNc2nc(C(C)C)nc3c2cnn3C)CC1,-4.25%
13,CCC(CO)N(C/C(C)=C/c1ccco1)Cc1ccco1 (stereo unspecified),-3.41%
14,COCC[C@]1(O)CCN(C(=O)C2CCN(C3CCCC3)CC2)C[C@H]1C,-0.292%
15,O=C(NC1CC1)C1CNCCN1C(=O)COc1ccc2c(c1)OCO2 (stereo unspecified),-1.74%
16,CC(C)C1CN(C(=O)c2cc(=O)[nH]c(=O)[nH]2)CCC(=O)N1CC1CC1 (stereo unspecified),1.08%
17,CCc1cc(NCCN2CCNC2=O)n2nccc2n1,-3.04%
18,CCn1c(CC2CCN(C(=O)C3COCCO3)CC2)nn(C)c1=O (stereo unspecified),-0.525%
19,Cc1cc(N2CCC3(CC2)C(C(=O)O)CC(=O)N3C)nc2ccccc12 (stereo unspecified),-1.6%
20,Cn1c(CN2CCOCC2)nnc1C1CCCN(CC(N)=O)C1 (stereo unspecified),5.23%
21,O=C1NC(C(=O)NCc2cccnc2Oc2ccc(F)cc2F)CO1 (stereo unspecified),-1.32%
22,CC(c1ccccn1)N(C)Cc1cccc(C(=O)Nc2nccn2C)c1 (stereo unspecified),14.6%
23,CC(Nc1nc(-c2ccccc2)nc2c1CCNCC2)c1nccs1 (stereo unspecified),2.49%

row,Structure (SMILES),cytotoxicity at 10 µM
1,O=C(COc1ccc2cccnc2c1)N1CCN[C@H]2CS(=O)(=O)C[C@H]21,7.98%
2,Nc1ccnc(C(=O)N2CCCC3(CCC(=O)N(C4CCCC4)C3)C2)c1 (stereo unspecified),-19.8%
3,COc1cccc(-c2cc(NCC(=O)O)nc3[nH]ccc23)n1,8.09%
4,Cc1cc(N(C)CCN(C)C)n2nc(C)cc2n1,7.77%
5,CSc1cccc(CN(C)C(=O)c2ccc(C3CCCNC3)cc2)c1 (stereo unspecified),-3.07%
6,COC(=O)NCc1cc2n(n1)CCCN(C(C)=O)C2,-2.26%
7,CCn1c(N)nc2cc(C(=O)NCCc3ccccc3C)cnc21,-10.8%
8,CC(C(=O)Nc1ccc(N2CCCC2)nc1)n1cccn1 (stereo unspecified),-17.1%
9,CCC(NC(=O)C1CC1)c1ccccc1OCC(=O)N1CCCC1 (stereo unspecified),-9.16%
10,CN1CCCC1CNC(=O)CCCOc1cccc(Br)c1 (stereo unspecified),-11.3%
11,O=C(CCCc1ccccn1)N1CCCC(n2cccn2)C1 (stereo unspecified),-10.7%
12,Cn1ccnc1CC1CCCN(Cc2noc(C3CC3)n2)C1 (stereo unspecified),-5.68%
13,Cc1cccc(-n2c(C)cc(C(=O)NS(C)(=O)=O)c2C)c1,-4.08%
14,CN1CCC(N(C)C(=O)c2cnc3c(cnn3C3CCCC3)c2)CC1,-26.9%
15,O=C(c1ccc(-n2cnnc2)cc1)N1CCCC(n2ccnc2)C1 (stereo unspecified),-10.7%
16,CCOCC(O)CN1CCN(C(=O)c2cccc(CC#N)c2)CC1 (stereo unspecified),-16.4%
17,COc1c(C)cnc(CN2CCOC(CNc3cccnn3)C2)c1C (stereo unspecified),-10.5%
18,Cc1cnc(CN2CCCC2c2noc(C(C)C)n2)cn1 (stereo unspecified),-15.1%
19,Cc1ccc(NC2CCN(C(=O)c3cc(C)sc3C)CC2)nn1,-5.59%
20,CC(C(=O)NCc1ccc(N2CCCCC2)nc1)S(C)(=O)=O (stereo unspecified),-8.81%
21,c1ccc2oc(CCCN3CCCC3c3noc(C4CC4)n3)nc2c1 (stereo unspecified),-13.5%
22,Cn1nc2c(cc1=O)CN(Cc1coc(-c3cccc(F)c3)n1)CC2,-12.6%
23,O=C(c1cc2cc(I)ccc2[nH]1)N1CCC(Nc2cccnn2)CC1,-8.12%

row,Structure (SMILES),cytotoxicity at 10 µM
1,Fc1ccc(-c2nnc(CN3CCCC3Cn3cncn3)o2)cc1 (stereo unspecified),-10.5%
2,Cc1cnc(CN(C)C2CCN(CCc3ccccn3)CC2)cn1,-12.1%
3,COCCN1CCN(CCS(=O)(=O)C(F)(F)F)CC1C (stereo unspecified),-5.77%
4,Cc1cnn(CC2CCCN2Cc2nnc(Cc3ccccc3)o2)c1 (stereo unspecified),-11.7%
5,Cc1cc(C2CCCN2Cc2ccn(C)c(=O)c2)no1 (stereo unspecified),-9.03%
6,Cc1nc2ccccc2c(=O)n1CCC(=O)N1CCNC(=O)C1,-19%
7,c1ccc(-c2cnc(CN3CCn4c(nnc4C4CC4)C3)o2)cc1,-7.67%
8,CCOc1ncccc1NC(=O)NCC(O)c1ccccc1OC (stereo unspecified),-8.36%
9,Cc1ccc(C(=O)N2CCN(Cc3ccsc3)CC2)n1C,0.914%
10,CCc1nc(C2CCCN2C(=O)c2cc(C3CC3)[nH]n2)no1 (stereo unspecified),1.03%
11,CCOCCN1CCCC(c2cc(C(N)=O)[nH]n2)C1 (stereo unspecified),3.78%
12,Cc1cnn(CC2CCCCN2C(=O)c2cc(C(N)=O)cs2)c1 (stereo unspecified),2.02%
13,Cc1nc2ccccc2nc1CN1CCCC1Cn1cncn1 (stereo unspecified),-1.28%
14,CN(Cc1ccsc1)C(=O)CS(=O)(=O)Cc1ccc(Cl)c(Cl)c1,-0.987%
15,O=C1NC2(CCN(C(=O)N3CCOCC3)CC2)CC1c1cccnc1 (stereo unspecified),-128%
16,CNC(=O)CN1CC[C@H]2CN(C(=O)c3cccn3C)C[C@H]2C1,2.31%
17,O=C(NCc1ccco1)[C@H]1C[C@@H]2CCN(c3ncccn3)C[C@H]2O1,7.1%
18,CC(=O)N1CCC(c2nc3ccc(NC4CCC4)cn3n2)CC1,-107%
19,CSc1nc(N)cc(N2C[C@H]3CC[C@@H](C2)N(Cc2cscn2)C3=O)n1,-12%
